From ChEMBL document CHEMBL1139016, “Synthesis and antiviral activity of 2'-deoxy-2'-fluoro-2'-C-methyl purine nucleosides as inhibitors of hepatitis C virus RNA replication” (Bioorg Med Chem Lett, 2006)

Experiments:
[1] = system: Hepatitis C virus; experiment: Antiviral activity against HCV replication; type: functional, organism-based, Hepacivirus hominis
[2] = system: Huh-7; experiment: Cytotoxicity against Huh7 cells by MTS assay; type: functional; details: Homo sapiens
In short: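 Cells exposed to compound for 96 h; viability read by MTS tetrazolium reduction (non-radioactive cell proliferation kit); CC50 taken as the 50% cytotoxic concentration.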

| SMILES | EC90 [1] [µM] | CC50 [2] [µM] |
| --- | --- | --- |
| C[C@@]1(F)[C@H](O)[C@@H](CO)O[C@H]1n1cnc2c(Cl)nc(N)nc21 | 62.4 | > 100 |
| C[C@@]1(F)[C@H](O)[C@@H](CO)O[C@H]1n1cnc2c(O)nc(N)nc21 | 56 | > 100 |
| C[C@@]1(F)[C@H](O)[C@@H](CO)O[C@H]1n1cnc2c(N)ncnc21 | > 100 | > 100 |
| C[C@@]1(F)[C@H](O)[C@@H](CO)O[C@H]1n1cnc2c(Cl)ncnc21 | 88.2 | 27.1 |
| C[C@@]1(O)[C@H](O)[C@@H](CO)O[C@H]1n1cnc2c(N)ncnc21 | 1.4 | 15 |
| C[C@@]1(O)[C@H](O)[C@@H](CO)O[C@H]1n1cnc2c(=O)[nH]c(N)nc21 [2'-B-METHYL-GUANOSINE] | 10.8 | > 100 |
